The source of these data is ChEMBL document CHEMBL1926653, “Synthesis and binding assays of novel 3,3-dimethylpiperidine derivatives with various lipophilicities as σ₁ receptor ligands” (Bioorg Med Chem, 2011).

SMILES strings stand for the structures. Bounds are passed on as bounds.

In assay [1] the target is Sigma non-opioid intracellular receptor 1 (Cavia porcellus, UniProt Q60492). Description: Displacement of [3H]-(+)-pentazocine from sigma1 receptor in guinea pig brain membranes without cerebellum. It is filed as cell membranes, Membrane. The conditions noted are these: read-out: Ki(app). For orientation: Loss of bound radioactivity is the signal in a displacement assay; it reports binding, not function.
Sigma non-opioid intracellular receptor 1 (Cavia porcellus, UniProt Q60492), sequence (Q60492 whole entry): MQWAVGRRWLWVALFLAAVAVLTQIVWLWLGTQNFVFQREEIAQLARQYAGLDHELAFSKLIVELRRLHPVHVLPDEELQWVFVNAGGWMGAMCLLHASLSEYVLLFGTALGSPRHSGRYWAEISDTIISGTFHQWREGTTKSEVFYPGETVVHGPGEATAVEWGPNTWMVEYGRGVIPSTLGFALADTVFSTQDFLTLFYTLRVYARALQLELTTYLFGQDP

Assay [2] is described as follows: Displacement of [3H]DTG from sigma 2 receptor in rat liver membranes. Particulars: read-out: Ki(app). Format: cell membranes, Membrane. In short, it runs like this: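 Sigma-2 site labelled with [3H]-DTG at 30 Ci/mmol, following Matsumoto et al. Curves used 6–9 concentrations of test drug, repeated in two or three experiments with duplicate samples. IC50 (50% inhibition of specific binding) and apparent Ki were obtained by nonlinear curve fitting.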

The target in assay [3] is T1, 3-beta-hydroxysteroid-Delta(8),Delta(7)-isomerase (Cavia porcellus, UniProt Q60490).
T1 sequence (Q60490 whole entry): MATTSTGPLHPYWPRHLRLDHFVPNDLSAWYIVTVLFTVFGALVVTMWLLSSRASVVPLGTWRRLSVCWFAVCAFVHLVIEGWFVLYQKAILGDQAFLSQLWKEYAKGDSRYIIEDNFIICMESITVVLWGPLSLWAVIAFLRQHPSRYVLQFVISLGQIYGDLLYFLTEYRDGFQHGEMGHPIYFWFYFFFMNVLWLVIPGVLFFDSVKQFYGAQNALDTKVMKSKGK
The assay is described as follows: Displacement of [3H]-emopamil from delta(8)-delta(7) sterol isomerase in guinea pig liver membranes. It is filed as cell membranes, Membrane. The conditions noted are these: read-out: Ki(app). In outline: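 Assay followed Moebius et al. Inhibition curves used 6–9 drug concentrations over two or three experiments run in duplicate. IC50 is the concentration giving 50% loss of specific radioligand binding. Apparent Ki came from nonlinear curve fitting.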

The nature of assay [4]: Selectivity ratio of Ki for sigma 2 receptor in rat liver membranes to Ki for sigma 1 receptor in guinea pig brain membranes. It is filed as cell membranes. The conditions noted are these: Membrane.
The target of assay [5] is Sigma non-opioid intracellular receptor 1 (Cavia porcellus) (UniProt Q60492). The assay is described as follows: Displacement of [3H]-(+)-pentazocine from sigma 1 receptor in guinea pig brain membranes at 10^-10 M. Format: cell membranes. The conditions noted are these: Membrane.
Sigma non-opioid intracellular receptor 1 (Cavia porcellus), sequence (Q60492 whole entry): as the sequence (Q60492 whole entry) above
The target of assay [6] is Sigma non-opioid intracellular receptor 1 (Rattus norvegicus, UniProt Q9R0C9). The assay is described as follows: Binding affinity to sigma1 receptor in rat brain membranes. It is filed as cell membranes. In outline:
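Radioligand displacement binding. IC50 is the concentration inhibiting 50% of specific radioligand binding, from 6–9 concentrations of the test drug, run in two or three experiments with duplicate samples. Apparent Ki came from nonlinear curve fitting. Compounds were tested as hydrochloride salts, or as free bases in some cases.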

Sigma non-opioid intracellular receptor 1 (Rattus norvegicus, UniProt Q9R0C9), sequence (Q9R0C9 whole entry): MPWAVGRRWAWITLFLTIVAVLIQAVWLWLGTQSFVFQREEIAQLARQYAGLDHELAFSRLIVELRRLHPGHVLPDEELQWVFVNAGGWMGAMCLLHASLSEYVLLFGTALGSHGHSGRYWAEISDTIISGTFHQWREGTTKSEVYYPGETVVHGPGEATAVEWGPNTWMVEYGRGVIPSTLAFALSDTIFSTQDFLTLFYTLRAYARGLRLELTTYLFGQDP

In the case of `CC1(C)CCCN(CCCc2cccc3occc23)C1`, the figures for the Ki in assay [1], in assay [2] and in assay [3] were 63.5 nM, 42.3 nM and 1.1 nM, respectively. Also, the Ratio Ki in assay [4] amounted to 0.7.
For `CC1(C)CCCN(CCCCC2CCc3ccccc32)C1` (stereo unspecified), the figures for the Ki in assay [1], in assay [2] and in assay [3] were 1.75 nM, 242 nM and 1.54 nM, respectively. In addition, the Ratio Ki in assay [4] was found to be 138.
With `CC1(C)CCCN(CCNc2nc3c(s2)C(=O)CCC3)C1`, the Ki in assay [1], in assay [2] and in assay [3] was over 10000 nM in each case.
In the case of `CC1(C)CCCN(CCCC2CCCc3sccc32)C1` (racemic) [listing 1 of 3 here], the Ratio Ki in assay [4] came to 180.
On to `COc1cccc2c1CCCC2CCCCN1CCCC(C)(C)C1` (stereo unspecified), for which the figures for the Ki in assay [1], in assay [2] and in assay [3] were 2.12 nM, 247 nM and 0.67 nM, respectively. In addition, the Ratio Ki in assay [4] was determined as 117.
Consider `CC1(C)CCCN(Cc2cc3ccccc3o2)C1`, for which the Ki in assay [1] was determined as 3690 nM; in assay [2], 1810 nM. Moreover, the Ratio Ki in assay [4] was 0.4.
Consider `CC1(C)CCCN(CCCn2nnc3ccccc32)C1`, for which the figures for the Ki in assay [1] and in assay [2] were 339 nM and 1990 nM, respectively. Besides, the Ratio Ki in assay [4] stood at 5.6.
On to `CC1(C)CCCN(CCCCCC2CCCc3sccc32)C1` (racemic), for which the Ki in assay [2] amounted to 28.1 nM; in assay [3], 2.11 nM. Further, the inhibition (as a rule, the share of the control response that was lost under treatment) in assay [5] was 78%.
Consider `CC1(C)CCCN(CCCn2ccc3ccccc32)C1`, for which the Ki in assay [1] amounted to 50.9 nM; in assay [2], 194 nM. In assay [4], the Ratio Ki is 3.8.
As for `CC(C(O)c1ccc(O)cc1)N1CCC(Cc2ccccc2)CC1` (racemic) [IFENPRODIL], the Ki in assay [3] worked out at 15 nM.
In the case of `CC1(C)CCCN(CCCCC2CCCCc3ccccc32)C1` (racemic), the values for the Ki in assay [1], in assay [2] and in assay [3] were 0.14 nM, 65.9 nM and 7.3 nM, respectively. In addition, the Ratio Ki in assay [4] came out at 471.
Take `CC1(C)CCCN(CCCC2CCCc3[nH]ccc32)C1` (racemic): the Ki in assay [1] is 27.1 nM; in assay [2] it was 119 nM. For the same molecule, the Ratio Ki in assay [4] was determined as 4.4.
As for `Cc1ccccc1NC(=N)Nc1ccccc1C` [DITOLYLGUANIDINE], the Ki in assay [2] was 34.3 nM.
Regarding `CC1(C)CCCN(CCCCN2CCCC(C)(C)C2)C1`, the figures for the Ki in assay [1], in assay [2] and in assay [3] were 14.1 nM, 414 nM and 213 nM, respectively. The Ratio Ki in assay [4] was 29.
On the same counts, the results for `CC1(C)CCCN(CCNc2nc3ccccc3s2)C1` are 566 nM, 742 nM, 115 nM and 1.3.
`CC1(C)CCCN(CCCC2CCCc3sccc32)C1` (racemic) [listing 2 of 3 here]: the results for the Ki in assay [1], in assay [2] and in assay [3] were 0.21 nM, 38 nM and 3.07 nM, respectively.
For the molecule `CC1(C)CCCN(CCCC2CCCc3sccc32)C1` (racemic) [listing 3 of 3 here], the Ki in assay [6] was over 3960 nM.
Regarding `CC1(C)CCCN(CCNc2nccs2)C1`, the values for the Ki in assay [1], in assay [2] and in assay [3] were 459 nM, 3330 nM and 1400 nM, respectively. Besides, in assay [4], the Ratio Ki was 7.2.
On the same counts, the results for `CC1(C)CCCN(CCCCC2CCCCC2)C1` are 1.02 nM, 19.6 nM, 3.8 nM and 19.
As to `CC1(C)CCCN(CCCC2CCCCc3ccccc32)C1` (racemic), the Ki in assay [1] was 0.38 nM; in assay [2], 37.5 nM; in assay [3], 0.2 nM. For the same molecule, the Ratio Ki in assay [4] is 101.
For `CC1(C)CCCN(CC(=O)Nc2nc3c(s2)C(=O)CCC3)C1`, the Ki in assay [1], in assay [2] and in assay [3] was over 10000 nM in each case.
As to `CC1(C)CCCN(CCCc2cccc3sccc23)C1`, the Ki worked out at 52 nM in assay [1], 63.6 nM in assay [2] and 0.9 nM in assay [3]. Moreover, in assay [4], the Ratio Ki turned out to be 1.2.
In the case of `CC1(C)CCCN(CCCc2c[nH]c3ccccc23)C1`, the figures for the Ki in assay [1] and in assay [2] were 41.6 nM and 110 nM, respectively. The Ratio Ki in assay [4] was found to be 2.6.
